Measurements: ChEMBL document CHEMBL1131058, “Studies on quinazolines and 1,2,4-benzothiadiazine 1,1-dioxides. 8.1, 2 synthesis and pharmacological evaluation of tricyclic fused quinazolines and 1,2,4-benzothiadiazine 1,1-dioxides as potential alpha1-adrenoceptor antagonists” (J Med Chem, 1998)

What was measured:
[1] = biological target: T1, Adrenergic receptor alpha-1 (Rattus norvegicus, UniProt P15823+P23944+P43140); test: Binding affinity towards Alpha-1 adrenergic receptor measured by displacement of [3H]prazosin from rat brain cortex membranes; assay type: cell membranes, Membrane
T1 sequence (P15823 whole entry): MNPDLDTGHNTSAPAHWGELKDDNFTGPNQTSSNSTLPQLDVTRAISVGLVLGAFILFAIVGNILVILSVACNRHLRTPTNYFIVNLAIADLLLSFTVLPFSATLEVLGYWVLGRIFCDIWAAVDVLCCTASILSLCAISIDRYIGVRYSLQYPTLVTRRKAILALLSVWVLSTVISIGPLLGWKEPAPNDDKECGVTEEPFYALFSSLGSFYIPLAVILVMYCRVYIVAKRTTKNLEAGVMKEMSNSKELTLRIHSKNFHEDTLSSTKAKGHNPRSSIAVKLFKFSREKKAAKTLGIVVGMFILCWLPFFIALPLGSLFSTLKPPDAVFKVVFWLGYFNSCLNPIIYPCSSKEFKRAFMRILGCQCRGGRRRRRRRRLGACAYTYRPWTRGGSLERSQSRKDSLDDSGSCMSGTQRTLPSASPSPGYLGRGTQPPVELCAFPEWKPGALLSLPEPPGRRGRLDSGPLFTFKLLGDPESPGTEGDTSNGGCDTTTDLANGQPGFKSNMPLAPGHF
T1 sequence (P23944 whole entry): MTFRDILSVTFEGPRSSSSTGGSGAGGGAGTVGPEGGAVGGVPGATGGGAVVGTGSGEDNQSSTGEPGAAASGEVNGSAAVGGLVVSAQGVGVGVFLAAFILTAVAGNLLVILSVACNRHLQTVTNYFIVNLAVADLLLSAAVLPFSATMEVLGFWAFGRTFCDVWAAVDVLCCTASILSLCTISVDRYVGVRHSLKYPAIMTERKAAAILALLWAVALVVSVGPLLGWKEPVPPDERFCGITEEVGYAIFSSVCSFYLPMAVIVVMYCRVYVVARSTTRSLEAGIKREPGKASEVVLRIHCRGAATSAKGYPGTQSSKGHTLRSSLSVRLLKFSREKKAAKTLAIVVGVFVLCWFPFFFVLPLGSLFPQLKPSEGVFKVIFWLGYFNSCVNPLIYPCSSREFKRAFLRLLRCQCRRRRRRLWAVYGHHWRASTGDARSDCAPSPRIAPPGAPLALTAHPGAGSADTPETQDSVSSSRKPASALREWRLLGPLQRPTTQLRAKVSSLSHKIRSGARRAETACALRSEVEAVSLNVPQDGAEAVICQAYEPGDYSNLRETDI
T1 sequence (P43140 whole entry): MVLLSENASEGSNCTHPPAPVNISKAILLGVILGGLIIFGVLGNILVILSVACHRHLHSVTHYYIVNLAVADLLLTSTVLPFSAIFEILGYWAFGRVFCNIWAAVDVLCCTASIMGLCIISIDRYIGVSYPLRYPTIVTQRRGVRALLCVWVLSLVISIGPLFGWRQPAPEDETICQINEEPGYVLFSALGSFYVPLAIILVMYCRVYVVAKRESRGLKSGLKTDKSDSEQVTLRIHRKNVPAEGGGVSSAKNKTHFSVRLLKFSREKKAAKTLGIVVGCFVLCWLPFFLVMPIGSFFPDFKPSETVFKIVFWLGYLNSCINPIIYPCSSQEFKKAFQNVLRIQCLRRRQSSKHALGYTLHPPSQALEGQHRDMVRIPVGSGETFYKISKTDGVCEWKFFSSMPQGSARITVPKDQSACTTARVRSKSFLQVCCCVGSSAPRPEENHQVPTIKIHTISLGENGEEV
Summary of the method: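 Triplicate competition binding against 0.2-0.25 nM [³H]prazosin in Tris buffer pH 7.4, 30 min at room temperature. Competitor range 0.1-200 nM. Nonspecific binding defined with 10 µM phentolamine. Reaction stopped by GF/B filtration with two cold Tris washes. Membrane protein 300-400 µg per assay. Ki calculated from the data; mean ± SEM of 3-6 experiments.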

[2] = biological target: T2, Adrenergic receptor alpha-2 (Rattus norvegicus, UniProt P22086+P19328+P22909); test: Displacement of clonidine from Alpha-2 adrenergic receptor in rat brain cortex; assay type: tissue-based
T2 sequence (P22086 whole entry): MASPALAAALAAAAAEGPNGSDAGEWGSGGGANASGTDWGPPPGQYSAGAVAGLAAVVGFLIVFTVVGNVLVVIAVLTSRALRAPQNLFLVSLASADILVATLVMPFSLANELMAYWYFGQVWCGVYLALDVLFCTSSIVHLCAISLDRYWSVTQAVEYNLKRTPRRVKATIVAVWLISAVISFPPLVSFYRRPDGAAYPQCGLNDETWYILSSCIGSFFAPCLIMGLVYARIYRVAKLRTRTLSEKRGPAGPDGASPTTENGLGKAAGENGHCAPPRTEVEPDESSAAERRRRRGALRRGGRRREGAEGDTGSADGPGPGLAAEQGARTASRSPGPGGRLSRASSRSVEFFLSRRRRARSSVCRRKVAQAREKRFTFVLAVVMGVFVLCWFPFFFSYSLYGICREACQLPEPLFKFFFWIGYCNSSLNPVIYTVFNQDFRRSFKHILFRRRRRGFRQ
T2 sequence (P19328 whole entry): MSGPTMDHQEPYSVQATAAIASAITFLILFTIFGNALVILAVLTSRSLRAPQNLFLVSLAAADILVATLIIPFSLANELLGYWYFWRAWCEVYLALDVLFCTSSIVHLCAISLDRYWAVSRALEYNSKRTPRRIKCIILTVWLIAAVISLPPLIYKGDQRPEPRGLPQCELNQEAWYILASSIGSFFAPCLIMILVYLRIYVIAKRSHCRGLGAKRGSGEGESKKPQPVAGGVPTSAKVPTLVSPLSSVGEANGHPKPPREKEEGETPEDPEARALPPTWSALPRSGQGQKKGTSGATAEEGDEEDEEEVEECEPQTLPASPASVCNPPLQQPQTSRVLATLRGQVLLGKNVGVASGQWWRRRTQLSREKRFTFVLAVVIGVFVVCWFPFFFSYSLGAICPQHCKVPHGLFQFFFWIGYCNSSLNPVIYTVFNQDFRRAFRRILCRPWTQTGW
T2 sequence (P22909 whole entry): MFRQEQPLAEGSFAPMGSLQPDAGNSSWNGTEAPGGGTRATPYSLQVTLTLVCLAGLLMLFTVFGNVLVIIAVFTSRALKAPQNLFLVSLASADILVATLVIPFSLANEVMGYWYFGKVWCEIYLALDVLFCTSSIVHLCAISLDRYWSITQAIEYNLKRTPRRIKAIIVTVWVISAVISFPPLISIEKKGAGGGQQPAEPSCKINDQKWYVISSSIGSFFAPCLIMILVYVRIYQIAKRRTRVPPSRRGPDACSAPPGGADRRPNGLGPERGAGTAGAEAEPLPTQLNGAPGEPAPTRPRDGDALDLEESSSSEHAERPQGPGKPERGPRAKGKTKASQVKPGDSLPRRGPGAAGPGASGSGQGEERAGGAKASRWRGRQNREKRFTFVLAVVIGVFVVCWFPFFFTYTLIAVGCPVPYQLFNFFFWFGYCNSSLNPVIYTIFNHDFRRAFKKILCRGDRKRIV
Summary of the method: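 α2 competition binding run in triplicate with 1 nM [³H]clonidine plus 10 mM MgCl₂ in Tris pH 7.4, 30 min at room temperature. Test compounds at 1-100 µM. Nonspecific binding defined with 10 µM clonidine. Membranes collected on GF/B filters and washed twice with cold Tris. Protein 300-400 µg per assay. Ki given as mean ± SEM of 3-6 experiments.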

[3] = Selectivity ratio for binding affinity towards alpha2 and alpha-1 adrenoceptors
Summary of the method: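 Ratio of α2 Ki ([³H]clonidine binding) to α1 Ki ([³H]prazosin binding), both measured in rat cortical membrane competition assays.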

| Ki [1] [µM] | Ki [2] [µM] | Ratio [3] | SMILES |
| --- | --- | --- | --- |
| > 10 | – | – | Cn1c(=O)n2c(Br)c(CN3CCN(c4ccccc4Cl)CC3)nc2c2ccccc21 |
| > 10 | – | – | O=c1c2ccccc2nc2sc(Br)c(CN3CCN(c4ccccc4Cl)CC3)n12 |
| > 10 | – | – | COc1ccccc1N1CCN(Cc2nc3c4ccccc4n(C)c(=O)n3c2Br)CC1 |
| > 10 | – | – | COc1ccccc1N1CCN(Cc2csc3nc4ccccc4c(=O)n23)CC1 |
| 0.0061 | 3.09 | 506 | COc1ccccc1N1CCN(Cc2cnc3c4ccccc4n(C)c(=O)n23)CC1 |
| > 10 | – | – | Cn1c(=O)n2c(CN3CCN(c4ccccc4Cl)CC3)c(Br)nc2c2ccccc21 |
| > 10 | – | – | O=c1c2ccccc2nc2scc(CN3CCN(c4ccccc4Cl)CC3)n12 |
| > 10 | – | – | COc1ccccc1N1CCN(Cc2nc3c4ccccc4nc(O)n3c2Br)CC1 |
| > 10 | – | – | COc1ccccc1N1CCN(Cc2c(Br)nc3c4ccccc4n(C)c(=O)n23)CC1 |
| 0.0118 | 2.29 | 194 | O=S1(=O)c2ccccc2NC2=NCC(CN3CCN(c4ccccc4Cl)CC3)N21 (stereo not given) |
| > 10 | – | – | COc1ccccc1N1CCN(Cc2c(Br)nc3c4ccccc4nc(O)n23)CC1 |
| > 10 | – | – | Oc1nc2ccccc2c2nc(CN3CCN(c4ccccc4Cl)CC3)c(Br)n12 |
| 0.0065 | 3.25 | 499 | COc1ccccc1N1CCN(Cc2cn3c(=O)n(C)c4ccccc4c3n2)CC1 |
| > 10 | – | – | COc1ccccc1N1CCN(CC2CSc3nc4ccccc4c(=O)n32)CC1 (stereo not given) |
| 0.00495 | 0.46 | 93 | COc1ccccc1N1CCN(CC2CN=C3Nc4ccccc4S(=O)(=O)N32)CC1 (stereo not given) |
| > 10 | – | – | Oc1nc2ccccc2c2nc(Br)c(CN3CCN(c4ccccc4Cl)CC3)n12 |
| 0.186 | – | – | COc1ccccc1N1CCN(CC2CN=C3Nc4ccccc4C(=O)N32)CC1 (stereo not given) |
| 0.0141 | 0.513 | 36 | Cn1c(=O)n2cc(CN3CCN(c4ccccc4Cl)CC3)nc2c2ccccc21 |
| > 10 | – | – | COc1ccccc1N1CCN(Cc2c(Br)sc3nc4ccccc4c(=O)n23)CC1 |
| 0.00929 | 4.51 | 486 | Oc1nc2ccccc2c2nc(CN3CCN(c4ccccc4Cl)CC3)cn12 |
| 0.00428 | 0.525 | 123 | Cn1c(=O)n2c(CN3CCN(c4ccccc4Cl)CC3)cnc2c2ccccc21 |
